# From ChEMBL document CHEMBL4513216, “Probing the Open Global Health Chemical Diversity Library for Multistage-Active Starting Points for Next-Generation Antimalarials” (ACS Infect Dis, 2020)
# Assay: Toxicity liver stage against HepG2, at 10uM
# Type: cell-based
# Design: test concentration 10 uM, cell line HepG2-A16-CD81EGFP
# Conditions: human, HepG2-A16-CD81EGFP cells; read-out: INHIBITION
# How it was run: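 Uninfected HepG2-A16-CD81EGFP cells, 3 × 10^3 per well, 1536-well, plated on prespotted compound at 10 μM final, parasite-free screening media added to match infected plates; puromycin 10 μM positive, DMSO 0.5% negative; run in parallel with 48 h PbLuc assay at 37 °C, 5% CO2; viability by CellTiter-Glo luminescence, normalized to controls.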
row,SMILES,cytotoxicity at 10 µM [%]
1,O=C(NC[C@H]1OC[C@@H](NC(=O)c2ccccc2)[C@@H]1O)c1ccncc1,2.55
2,CC[C@H]1CN2CC[C@H]1C[C@@H]2CNCc1ccc2c(c1)OCO2,-5.9
3,COC1CCN(C(=O)CC(C)(C)C)CC(=O)N(C)c2ccccc21 (stereo not given),2.44
4,O=C(CCc1nc2cc(Br)cnc2[nH]1)NCCN1CCOCC1,5.08
5,Cc1nc(N(C)C)nc(C)c1NS(=O)(=O)c1ccc(F)cc1F,-3.58
6,Cn1nc(CNC(=O)c2ccc3nsnc3c2)c2c1CCOC2,6.53
7,OCc1cnc(Nc2ccccc2)nc1,11.3
8,CN(C)C(=O)N1CCC(C2C(=O)Nc3ccccc32)CC1 (stereo not given),11.9
9,COCC(=O)N1CCC2(CC1)NC(=O)[C@H]1CN(C(=O)N(C)C)C[C@H]12,7
10,Cc1cccc(CN2C(=O)CCC23CCN(C(=O)c2ccco2)CC3)c1,6.09
11,CC(C)NC(=O)c1ccc2c(c1)C(c1nc[nH]n1)CN2C (stereo not given),-141
12,FC1(F)CCNCC12CCN(c1ncccn1)C2 (stereo not given),6.65
13,COCC1c2nnn(CC3CC3)c2CCN1C(=O)c1cc(C)on1 (stereo not given),-132
14,COC(=O)Cn1nc(-c2ccccc2F)ccc1=O,8.01
15,CCOC(=O)N1CCN(C(=O)c2snnc2-c2ccccc2)CC1,0.847
16,CCc1nn(-c2cc(Oc3cccc(C)c3)nc(C)n2)c(N)c1C#N,-9.8
17,CCCNC(=O)Cn1nc(C(C)C)c2cnn(C(C)(C)C)c2c1=O,-20
18,Cc1nn(C)c(C)c1CN(C)c1nc(C2CC2)nc2c(C)nn(C)c12,3.98
19,Cc1occc1C(=O)N1CCCC(C2=Nc3ccccc3S(=O)(=O)N2)C1 (stereo not given),4.03
20,CNC(=O)C1(C)CN(c2nnc(C)c3ccccc23)CCO1 (stereo not given),-1.61
21,Cc1nc(C2CCCN(S(C)(=O)=O)C2)sc1Br (stereo not given),-10.3
22,CC(C)(C)C(=O)N1CCCC1c1nccnc1Cl (stereo not given),2.83

row,SMILES,cytotoxicity at 10 µM [%]
1,CN(C)S(=O)(=O)N1CCC(C)(c2ncc(C(N)=O)s2)CC1,-0.318
2,Cc1c(CN2CCCC2(C)C(=O)N2CCOCC2)cnn1C (stereo not given),-6.29
3,CN(C)C(=O)C1CCc2nnc(C(C)(C)C)n21 (stereo not given),3.13
4,Cc1ccnc(NC(=O)c2c(C)oc(C)c2C)c1,17.2
5,O=C(NC(CC(F)(F)F)c1ccc(Cl)cc1)c1nc(=O)[nH][nH]1 (stereo not given),-5.11
6,CCC1COCCN1C(=O)CNC(=O)c1ccc2c(c1)CCC2 (stereo not given),8.08
7,CNC(=O)C1CCCCN1C(=O)Cc1csc(-c2ccc(C)o2)n1 (stereo not given),8.61
8,CCN(CCC#N)Cn1ncc2cn(-c3ccccc3)nc2c1=O,-14.5
9,CC(CNC(=O)CCn1cncn1)N1CCc2ccccc21 (stereo not given),-157
10,Cc1ccc(C)n1-c1ccsc1C(=O)NCC(=O)N1CCCC1,-143
11,CCN(CC)CCCC(C)NC(=O)c1cccnc1-n1cccn1 (stereo not given),-0.595
12,Cc1n[nH]c(C2CN(CC(=O)NCc3sccc3C)CCO2)n1 (stereo not given),-4.75
13,O=S(=O)(NCC1COc2ccccc2C1)N1CCCCC1 (stereo not given),-0.628
14,COc1c(CNCc2cccnc2N2CCOCC2)c(C)nn1C,-151
15,CCc1nnc2n1CCN(C(=O)c1ccc3cc[nH]c3c1)C2,-6.43
16,CC(NC(=O)CCCOc1cccc(F)c1)c1ccncc1 (stereo not given),-3.6
17,CCc1ccc(CNc2ccccc2CN2CCC(O)CC2)o1,4.34
18,CN(Cc1ncnn1C)c1ccnc(Cc2ccccc2)n1,-1.92
19,Cc1ccccc1CN1CCCN(C(=O)c2ccn(C)c(=O)c2)CC1,1.62
20,CC(CCS(C)(=O)=O)NC(=O)NCc1ccc2ccccc2c1 (stereo not given),-137
21,CCc1cccc(NC(=O)CNc2ccccc2OCCC(=O)OC)c1,7.53
22,O=C(c1cnccn1)N(CCO)Cc1cc(Br)ccc1F,5.64

row,SMILES,cytotoxicity at 10 µM [%]
1,CCC(CC)CS(=O)(=O)NC(=O)C1CCCC1,-13.3
2,CNC(=O)c1cccc(NC(=O)CN2CCCN(S(C)(=O)=O)CC2)c1,3.56
3,CN(CC1CCOCC1)C(=O)NCCCN1CCCCC1,0.105
4,COc1ccccc1C(C)Nc1ncc(C(N)=O)cc1Cl (stereo not given),8.74
5,N#Cc1c(F)cccc1N1CCN(C(=O)Nc2nncs2)CC1,-0.908
6,COc1ccc(NC(=O)N2CCN(c3ncccn3)CC2)cn1,1
7,CN(Cc1cnn(C)c1)C(=O)Cn1c(CS(C)(=O)=O)nc2ccccc21,1.05
8,O=C(c1cscn1)N1CCc2ncnc(-c3ccncc3)c2CC1,-4.71
9,CNCCCNC1CCN(c2ccc(-n3ccnc3)cc2)CC1,-3.03
10,CCn1c(C2CCCNC2)nn(CCn2cncn2)c1=O (stereo not given),-18.1
11,CC(C)(C)c1cc(=O)[nH]c(-c2ccccc2CN2CCCCCC2)n1,-42
12,Cc1nc(N)sc1C(=O)N1CCCC(COc2ccc(F)cc2)C1 (stereo not given),-143
13,Cc1cccc(-c2nc3cc(S(=O)(=O)N4CCCC4)ccc3n2C)n1,16.8
14,COCc1nc(CNc2cc(C)nc(-c3ccccc3)n2)no1,7.06
15,CC(C)=CCN1CCN(C(=O)c2cc(C(C)C)no2)[C@H]2CS(=O)(=O)C[C@H]21,-7.86
16,COCc1ncn(Cc2nc(-c3ccco3)oc2C)n1,-8.53
17,CCC[C@@H]1CN(Cc2ccccc2SC)C[C@H]1NC(C)=O,-5.73
18,CC(C)(N)c1cn(C2CCN(C3CCSCC3)CC2)nn1,-10.7
19,COCCOCC(=O)N1CCC2(CCCN(C3CCOCC3)C2=O)C1 (stereo not given),-133
20,Cc1cnc(Cn2cc(-c3cccc(C(C)N(C)C)c3)nn2)cn1 (stereo not given),-0.807
21,CCc1ccc(-c2c(C)c(-c3cnn(C)c3)nc(N)c2C#N)o1,-133
22,CCNC(=O)[C@@H]1C[C@@H](NC(=O)c2cccn2C)CN1CCCSC,-122

row,SMILES,cytotoxicity at 10 µM [%]
1,C/C=C(\C)CN1C[C@H](NC(=O)c2cnc(O)cn2)C[C@H]1C(=O)NCC,7.31
2,Cc1cc2nc(C(C)C)cc(N[C@H](C(N)=O)C(C)C)n2n1,-1.66
3,CCOCCOc1ccccc1C(=O)N1CCCC(c2ncc[nH]2)C1 (stereo not given),-14.2
4,Cc1cnn(CC2CN(Cc3cccnc3)CCO2)c1 (stereo not given),-3.27
5,CC(C)CC(=O)NS(=O)(=O)c1ccc2c(c1)OCCCO2,-9.02
6,C1CC(c2nnc(CN3CCCC3c3noc(C4CC4)n3)o2)C1 (stereo not given),-7.77
7,CC(C)c1nc2c(n1C)CCN(Cc1nc(-c3cccnc3)no1)C2,-1.43
8,COc1c(CNCCNC(=O)c2ccccc2F)c(C)nn1C,-0.644
9,CCCNC(=O)NC(=O)CNC(C)(C)c1ccc2c(c1)OCO2,-12.7
10,CC1COCCN1Cc1nc(-c2ccsc2)no1 (stereo not given),-17.8
11,Cc1ccc(-c2cc(C(=O)NCCN3CCCS3(=O)=O)[nH]n2)o1,-7.98
12,Cc1nc(CN2CCCC(NCCCc3ccccc3)C2)no1 (stereo not given),-3.9
13,Cc1cccc(NC2CCN(C(=O)Nc3cc(F)ccc3F)CC2)n1,-10.7
14,Cc1noc2ncc(C(=O)N3CCCC3c3ccsc3)cc12 (stereo not given),-10.4
15,CN(C)c1cc(CNC(=O)c2c(F)cccc2F)ccn1,-18.1
16,CC(C)c1cnc(CN(C)C2CCN(CCCc3cnn(C)c3)C2)o1 (stereo not given),-13.3
17,CCc1ncc2c(n1)CN(CC(=O)Nc1cc(C)on1)CC2,0.049
18,COc1cccc(CN2CCCC(c3cc(C(N)=O)[nH]n3)C2)c1 (stereo not given),-1.67
19,Cn1nc2c(cc1=O)CN(Cc1nc(-c3ccco3)no1)CC2,1.22
20,O=C(NCCc1ccc(I)s1)N1CCC1,-11.1
21,Cc1cnn(CC(C)NCc2nc(-c3ccsc3)oc2C)c1 (stereo not given),-2.6
22,CN(C)CCN1CCN(C(=O)c2ccn(C)c(=O)c2)CC1,-4.14

row,SMILES,cytotoxicity at 10 µM [%]
1,Cc1ccc(NC2CCN(C(=O)COC3CCCCC3)CC2)nn1,5.94
2,Cc1ccc(S(=O)(=O)NC(=O)CCC2CCCO2)cc1 (stereo not given),-15.7
3,CC1COCCN1C(=O)c1cccc(OCc2cscn2)c1 (stereo not given),-9.93
4,Fc1cccc(-n2ccc(CN3CCCCC3Cn3cncn3)n2)c1 (stereo not given),-3.81
5,Cc1cc(C)n(CC2CCCN2CC(=O)NC2CCOCC2)n1 (stereo not given),-5.23
6,Cc1cc(C2CCCN2Cc2cc(=O)n(C)c(=O)n2C)on1 (stereo not given),-4.72
7,Cc1cncc(C(=O)N2C[C@@H]3CN(S(C)(=O)=O)CCO[C@@H]3C2)c1,-4.87
8,CN1CC(=O)N(c2ccccc2)CC12CCN(C(=O)c1ccnnc1)C2 (stereo not given),3.39
9,CN(C)CCOCC1CN(C(=O)c2cccn2C)Cc2ccnn2C1 (stereo not given),13.5
10,Cc1cccc(CN2CC[C@@H]3[C@@H]2CCN3C(=O)c2ccno2)n1,-18.2
11,Cn1cc(C2CC(=O)NC23CCN(C(=O)Cc2ccccn2)CC3)cn1 (stereo not given),5.06
12,O=C(O)[C@]12CCCN(Cc3cccs3)C[C@H]1CN(c1ncccn1)C2,7.58
13,CCn1ncc2c1C(COC)CN(c1ncc(F)cn1)C2 (stereo not given),14.6
14,CCS(=O)(=O)N1CC[C@H]2C(=O)N(Cc3cccnc3)CCO[C@H]2C1,-80.4
15,O=C1CC2(CCN(CC3CC3)C2)CN1c1cccnc1 (stereo not given),-1.18
16,O=C(C1CN(CC2CC2)CC12CCOCC2)N1CCOCC1 (stereo not given),6.07
17,CN1C(=O)CC(c2ccccc2)C12CCN(CC1CCOCC1)CC2 (stereo not given),1.02
18,CN1CCN(C(=O)[C@H]2C[C@H]3[C@H](CCN3Cc3cccs3)O2)CC1,-7.64
19,O=C(CCc1cccnc1)N1CCC2(CCN(CC3CCCC3)C2)C1 (stereo not given),3.82
20,CN(Cc1cncnc1)[C@@H]1CN(C(=O)C2CC2)[C@@H]2CCCO[C@H]12,-112
21,CC(=O)N1C[C@H]2CC[C@@H](C1)N(S(=O)(=O)c1ccccc1Cl)C2,-4
22,CC(C)CNC(=O)N1C[C@@H]2C[C@H](C(=O)NCc3ccccc3)[C@H](C1)O2,-0.924
